# High-throughput results as filed in PubChem.
# Rows were chosen to be rich in hits. Some 1.9% of all compounds tested hit in one or more screens of this group.
# UHRF1 MBD2 ctr: UHRF1 methylated DNA binding inhibitors, primary screen, counter-screen for MBD2 inhibitor project, biochemical, TR-FRET, human UHRF1, single concentration. E3 ubiquitin-protein ligase UHRF1 (Homo sapiens), Q96T88. inhibition, % at 4.4 µM. AID 687016, 2013. actives 0.75% (n = 370,000). UHRF1 binding to methylated oligo; in the data active = inhibition above about 21%;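 also: UHRF1 SRA domain binding a hemimethylated CpG hairpin DNA probe; 0% = median of test compound wells and 100% = reference inhibitor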
# MBD2 inh: inhibitors of MBD2 binding to methylated DNA, primary screen, biochemical, TR-FRET, DNA-binding domain, human; inhibition, % at 4.4 µM; MBD2 binding to methylated oligonucleotide; AID 686964, 2013; Methyl-CpG-binding domain protein 2 (Homo sapiens), Q9UBB5; actives 0.31% (n = 370,000); in the data active = inhibition above about 13%
# Rin1 Abl inh: inhibitors of Rin1-Abl protein binding, primary screen, biochemical, TR-FRET | Tyrosine-protein kinase ABL1 (Homo sapiens) + Ras and Rab interactor 1 (Homo sapiens), … | inhibition, % at 7.35 µM | actives 0.4% (n = 360,000) | AID 588664, 2011; in the data active = inhibition above about 5%, passing the limit was not always enough
# TDP2 absorb: human TDP2 enzyme inhibitors, primary screen, biochemical, epi absorbance, recombinant enzyme; actives 0.34% (n = 370,000); T5PNP hydrolysis, p-nitrophenol absorbance 415 nm; Tyrosyl-DNA phosphodiesterase 2 (Homo sapiens), O95551; inhibition, % at 12.8 µM;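 active = inhibition above the mean of all tested compounds plus 3 SD, set per campaign, cut at about 25% in these data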;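 also: 0% = DMSO with enzyme and 100% = buffer with substrate but no TDP2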
#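 System – recombinant human TDP2 · Amount – 120 nM TDP2 per well · Buffer or medium – Mg2+-containing Tris-HCl buffer, pH 7.5 · Reagent – T5PNP substrate, 5 mM · Dosing – 12.8 µM single point, 1% DMSO · Incubation – 2 h at 37 °C · Measured by – epi absorbance · Read-out basis – percent inhibition · Benchmarks – high control without enzyme, low control DMSO plus TDP2 · Repeats – singlicate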
# LEDGF integ inh: blockers of LEDGF/p75-dependent integrase strand transfer – biochemical, TR-FRET, high throughput, primary screen; HIV-1 integrase (with human LEDGF/p75); TR-FRET IN-LEDGF/p75 DNA integration, Eu/Cy5; inhibition, % at 3.7 µM; actives 0.64% (n = 370,000);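 active = inhibition above the screen-wide mean plus 3 SD, cut at about 13% in these data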;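 also: signal is the Cy5 over europium emission ratio at 671 and 618 nm; 0% = plate median of compound wells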
# * = called active by the depositor; / = no result shown.
SMILES,UHRF1 MBD2 ctr,MBD2 inh,Rin1 Abl inh,TDP2 absorb,LEDGF integ inh
CCN1Cc2nnn(Cc3ccccc3)c2-c2cc(F)ccc2S1(=O)=O,-3,4,/,4,-2
CCOC(=O)C1=C(Cc2ccc(F)cc2)C(=O)c2ccccc2C1=O,-5,-6,3,31*,9
CSc1nc(SCCO)c2sc3nc(-c4ccco4)c4c(c3c2n1)CC(C)(C)OC4,3,8,-8,12,8
CCC1CCCCN1C(=O)CCS(=O)(=O)c1ccccc1 (configuration not stated),2,-1,-1,6,0
O=[N+]([O-])c1cc(Cc2ccccc2)cc(C=Nc2ccc(N3CCOCC3)cc2)c1O,/,/,-6,/,/
Cc1ccc(-c2cc(C(=O)N/N=C/c3ccc(Cl)cc3)n[nH]2)o1,3,-1,4,-20,-1
Nc1cccc2[nH]c(C(F)(F)F)nc12,2,-1,-1,32*,8
CCCCOc1ccc(C(=O)NC2CCCCN(C)C2=O)cc1 (configuration not stated),-1,0,/,2,0
Cc1ccc(C(=O)NC2CCS(=O)(=O)C2)cc1S(=O)(=O)N1CCCCC1 (configuration not stated),25*,-3,1,-2,1
Cc1ccc(C(=O)N[C@H](C(=O)Nc2cccc(S(=O)(=O)N3CCOCC3)c2)C(C)C)cc1,-1,-4,-1,0,-1
CC1=C(C(=O)N(C)C)CC(CC(=O)NCCc2ccccn2)C(=O)N1Cc1ccc(C(C)(C)C)cc1 (configuration not stated),21*,5,-2,-7,-1
COc1cc(Cn2c(N)c(C#N)c3nc4ccccc4nc32)cc(OC)c1,-1,-2,-1,-12,5
O=C(Cn1cc(COc2ccc(C(=O)c3ccccc3)cc2)nn1)c1ccc(O)cc1,22*,10,-3,-9,-1
Cc1cc(C)c(-c2c(O)c3cccnc3n(C)c2=O)c(C)c1,29*,-4,2,-2,-1
O=C(NNC(=O)C1CCC1)c1ccc(Br)cc1,-2,-6,0,-1,2
O=[N+]([O-])c1ccc(CSc2nnc(-c3cccc(Cl)c3)n2Cc2ccco2)cc1,-4,0,/,3,0
Cc1ccc(OC(=O)c2ccncc2)c(C)c1,-1,-1,-1,-10,5
CCN(CC)c1ccc(NC(=O)CSc2nnc(SCc3ccc(Cl)cc3)s2)cc1,2,6,/,4,-5
Cc1ccc(S(=O)(=O)N2CCN(C(=O)CCC(=O)NCCc3ccc(S(N)(=O)=O)cc3)CC2)c(C)c1,44*,8,3,3,-1
CC(C)C(OC(=O)c1ccco1)C(=O)NCc1ccco1 (configuration not stated),33*,3,-2,-5,-3
CCCC(=O)N(CCN1CCOCC1)c1nc2c(OCC)cccc2s1,/,/,5,/,/
C=CCn1c(CNS(=O)(=O)c2ccc(F)cc2)n[nH]c1=S,42*,-1,-3,-13,-7
O=C(NC1CCN(Cc2ccccc2)CC1)c1cncc(Br)c1,21*,9,-1,-7,-5
Cc1ccc(NC(=O)N2CCC(N(C)CCC(C)C)CC2)cc1F,-3,2,/,8,-3
Cc1cc(C)nc(NS(=O)(=O)c2ccc(NC(=O)CSc3nc(-c4ccccc4)c(C#N)c(=O)[nH]3)cc2)n1,1,-2,-53,9,3
SMILES,UHRF1 MBD2 ctr,MBD2 inh,Rin1 Abl inh,TDP2 absorb,LEDGF integ inh
Nc1[nH]c(C(=O)c2ccccc2)c(-c2ccc(O)cc2)c1C(=O)NCCc1c[nH]c2ccccc12,-1,0,/,-13,-3
Cn1nc(-c2ccccc2)cc1NC(=O)Nc1ccc(C(C)(C)C)cc1,29*,8,-2,-2,2
Cc1ccc(-n2nc(-c3ccco3)cc2C(=O)O)c(C)c1,25*,9,1,-1,5
O=C(Nc1ccc(OC(=O)c2cccs2)cc1)c1ccco1,24*,10,-3,10,1
CCN(C[C@H]1N[C@@](Cc2ccccc2)(C(=O)OC)[C@H]2C(=O)N(C)C(=O)[C@@H]12)S(=O)(=O)c1ccc(OC(F)(F)F)cc1,21*,2,-1,6,2
Oc1c(Cl)cc(Cl)cc1C=Nc1ccc(N2CCOCC2)cc1,3,3,1,22,6
O=C1NC2c3c(I)sc(I)c3C(=O)C2O1 (configuration not stated),-5,3,1,3,1
CN(CCc1cnn(C)c1)C(=O)CCc1nnc(CCCc2ccccc2)o1,48*,-3,0,7,1
O=C(Cc1c(F)cccc1Cl)NCc1cccnc1,-1,1,-1,-12,2
COc1cc2ncc(S(=O)(=O)c3ccccc3)c(N3CCC4(CC3)OCCO4)c2cc1OC,3,2,-2,8,-2
CC(C)NC(=O)c1ccc(CSCc2ccccc2Cl)o1,25*,1,-1,5,-3
CCn1c(Cc2cccs2)nnc1SCC(=O)Nc1ccc2c(c1)OCCO2,0,5,/,0,0
FC(F)(F)c1ccccc1Cc1c(C2CCCCC2)nc2c3ccccc3ccn12,22*,3,5,-14,3
Cc1ccc(S(=O)(=O)N2CCCCC2)c2nsnc12,24*,9,-1,9,2
O=C(C[n+]1cc(-c2ccc(F)cc2)n2c1CCC2)Nc1nc(-c2ccccc2)cs1,44*,-2,-1,3,-4
Cc1ccc(/C=N/Nc2nc(C)cc(C)n2)cc1,1,-2,0,15,1
COCCN1C(=O)COc2ccccc2C1C(=O)Nc1c(C)cccc1C (configuration not stated),21*,6,/,11,0
COc1cc(O)ccc1C=O,27*,2,-1,1,-3
CN1C(=S)N(c2cccnc2)C(=O)/C1=C\c1ccc(C(C)(C)C)cc1,0,2,0,-5,0
CC1(C)Cc2c(C#N)c(N3CCN(C(=O)c4ccco4)CC3)nc(-c3ccco3)c2CS1,-2,-9,-1,1,1
